# Only some compounds are listed: those with a hit (about 2.2% of all), similar ones and a draw of the others.
# SDO1 yeast rescue = sdo1-depleted yeast growth rescue; z-score at 10 µM; 0.21% of 140,000 active; S. cerevisiae sdo1-depleted JHY4D growth rescue, OD600 30 h; stronger effect = higher value; pdr5 snq2 efflux-pump mutant strain; AID 817;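 active = z-score above 3 at both the 24 hr and the 30 hr optical density reads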;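 also: z-score against mean and SD of all compound wells on the same plate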
# bCat KO growth = beta-catenin-lacking colon tumor cell growth suppression; HCT116 beta-catenin knockout viability, CellTiter-Glo, 60 h; stronger effect = lower value; viability, % at 10 µM; 1.5% of 140,000 active;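 active = viability at or under a set limit, the compound median less 4 SD, cut at about 6% in these data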;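 also: 0% = Hyamine 1622 control at 20 µM and 100% = untreated cell control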
# HCT116 PTEN-null = suppresses growth of cells with PTEN deletion. HCT116 PTEN-null viability, CellTiter-Glo, 60 h; stronger effect = lower value. viability, % at 10 µM. 1.2% of 140,000 active;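 active = viability at or below a set limit, 4 SD under the median of all tested compounds, cut at about 3.7% in these data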;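 also: PTEN knockout HCT116 line with beta catenin targeted HCT116 as companion control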
# Dynein transport = dynein cargo transport inhibition; 3617.4 mouse cells, GR-EGFP nuclear translocation imaging; test concentration mostly 20 µM; stimulated with dexamethasone, 1 µM; stronger effect = lower value; z-score, hits read low; 0.47% of 220,000 active;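 active = plate z-score of nuclear minus cytoplasmic receptor signal below a set negative limit, without overly bright fluorescence or cell loss, cut at about -3.5 in these data, passing the limit was not always enough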;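 also: z-score of nuclear minus cytoplasmic ring GR-EGFP intensity difference per well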
#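 medium = tetracycline-free induction medium containing charcoal-stripped FBS | probe or stimulus = dexamethasone, 1.0 µM final | timing = 48 h induction, then 1 h compound, then 30 min agonist, 37 °C | detection = automated 10x imaging of fixed Hoechst-stained cells | read-out basis = nuclear versus cytoplasmic GR-EGFP signal, averaged per well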
# Autophagy HCS = autophagy modulation, high-content screen | MEF GFP-LC3 puncta imaging; test concentration mostly 10 µM | calls only at 10 µM (by protocol) | 0.98% of 190,000 active;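 active = percentage of spot-positive cells more than 3 SD above its plate mean, without a fluorescence outlier flag or 80% toxicity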;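 also: spot-positive cell cutoff set from DMSO-treated cells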
# Starred values were filed as active, the others as inactive; i = inactive; / = no result given; + = active, no number; [ ] = dose if it differs, or a comment.
SMILES,SDO1 yeast rescue,bCat KO growth,HCT116 PTEN-null,Dynein transport,Autophagy HCS
O=C(NCCN1CCCC1)c1ccc(Cl)cc1,/,/,/,-1.3,i
CN(C)CCNC(=O)/C(=C/c1ccc(-c2ccc(Cl)cc2Cl)o1)NC(=O)c1ccccc1,0.04,1.9*,1.5*,-5.1,i
Cc1ccc(-c2cc(C(F)F)n3ncc(C(=O)N4CCN(c5cccc(C)c5C)CC4)c3n2)cc1,-1.4,3.2*,8,-0.43,i
CC(=O)c1ccccc1OCC(O)CN1CCN(CCN2C(=O)c3cccc4cccc(c34)C2=O)CC1 (centres undefined),/,/,/,-0.9,i
Cc1ccc(NC(=O)c2ccc(NCC3CCCO3)c([N+](=O)[O-])c2)cc1Cl (centres undefined),2.2[13.5 µM],55,49,0.53,i
CCOC(=O)C1=C(c2ccccc2)NC(SCC(=O)Nc2cccc(C)c2)=C(C#N)C1c1ccco1 (centres undefined),-0.99,61,40,3.1,+
O=C(/C=C/c1ccccc1)c1ccc2c(c1)OCO2,/,/,/,-0.62,/
O=C(Nc1ccc(NC(=O)c2sc3ccccc3c2Cl)cc1)c1ccco1,-0.98,1.4*,1.5*,0.62,i
C=C(C(=O)c1ccccc1)C(CC(=O)c1ccccc1)c1ccccc1 (centres undefined),-1.2,4.8*,3.1*,-2.7,i
COc1cc(C2C(C#N)=C(N)Oc3cc(N)ccc32)cc(OC)c1OC (centres undefined),0.09,22,16,-0.24,+
COc1ccc(C(=O)OC2CCN(c3ncc(C(F)(F)F)cc3Cl)CC2)cc1,0.85,3.4*,57,-0.0075,i
COc1cccc(/C=N/Nc2ncnc3scc(-c4ccccc4)c23)c1O,-1.6,9,14,0.1,i
Cc1ccc(C(=O)c2c(C)oc3c2C(=O)C(=O)c2ccccc2-3)cc1,-2.5,0.8*,1.1*,-1.8,i
N#C/C(=C\c1cccc(NC(=O)c2ccccc2Cl)c1)C(=O)NCCc1ccccc1,-2,1.2*,1.5*,-0.68,i
COc1cccc(/C=N/NC(=O)c2c(-c3ccccc3)noc2C)c1O,0.55,5.8*,7,-1.5,i
CCCC(=O)NC(c1ccccc1OC)c1ccc2cccnc2c1O (centres undefined),/,/,/,2.6,i
O=C(c1ccc2c(=O)n(CC3CCCO3)c(=S)[nH]c2c1)N1CCN(c2ccccc2)CC1 (centres undefined),0.74,1.1*,1.5*,-0.48,i
CC(=O)Cc1nsc(NC(=O)c2ccc(-c3cccc(C(F)(F)F)c3)o2)n1,0.61,48,45,2.2,+
COc1ccc(-c2c3c(nc4sc5c(Cl)nc(C)nc5c24)CCC3)cc1,-0.46,1.2*,1.5*,0.38,i
C=CCNCCCCOc1ccc(OCc2ccccc2)cc1,/,/,/,-1.6,+
CC1CCCC(NC(=O)COC(=O)/C=C/c2ccc(S(=O)(=O)N3CCOCC3)cc2)C1C (centres undefined),/,/,/,-0.36,/
Nc1c(C(=O)NCc2ccc3c(c2)OCO3)c2nc3ccccc3nc2n1CCCN1CCOCC1,-2.3,1.4*,1.4*,0.15,i
CC(=O)N(Cc1c(C)nn(-c2ccccc2)c1Cl)c1ccc(Cl)cc1,-1.5,58,58,-0.84,i
COc1ccc(C2=NOC(C(=O)NCc3cccs3)C2)cc1 (centres undefined),2.8,95,105,0.55,+
COc1ccc(-n2nc(C(=O)NCC(=O)NCc3ccccc3OC)c3ccccc3c2=O)c(OC)c1,/,/,/,-0.27,i
SMILES,SDO1 yeast rescue,bCat KO growth,HCT116 PTEN-null,Dynein transport,Autophagy HCS
COc1cccc(/C=N/Nc2nccnc2Cl)c1O,/,/,/,2,+
CCCC(=O)NC(c1ccc2c(c1)OCO2)c1cc(Cl)c2cccnc2c1O (centres undefined),-0.79,4.1*,5,0.5,i
CCOc1ccc(NC(=O)/C=C/c2ccc(OC)cc2)c([N+](=O)[O-])c1,0.63,99,94,-0.34,+
O=C(Nc1ccc(S(=O)(=O)Nc2nccs2)cc1)C1CCCCC1,0.36,103,107,-0.55,i
O=C(NCc1ccco1)c1cccn2c(=O)c3cc4ccccc4cc3nc12,-1.6,2.6*,1.7*,-3.7,i
COc1cc(/C=C/C(=O)c2c(O)cc(C)oc2=O)cc(OC)c1O,0.2,83,73,-0.17,i
OCCCCNCc1ccc(OCc2ccc(Cl)cc2Cl)cc1,-2.6,1.8*,1.6*,1.2,i
Cc1cc(C(=O)c2ccc(Cl)cc2)c(NC(=O)CCl)s1,-0.72,4.2*,1.8*,-3.4,i
Cc1occc1-c1n[nH]c(=S)n1C,/,/,/,1.9,i
CCc1ccc(CN2CCCC(CNS(=O)(=O)c3ccc(OC)cc3)C2)cc1 (centres undefined),/,/,/,-0.33,+
S=C(Sc1ccc(Cl)cc1)Sc1ccc(Cl)cc1,/,/,/,-5.1*,/
COCc1cc(=O)[nH]c(Nc2nc3ccccc3o2)n1,0.52,20,16,0.1,i
COc1ccc(NC(=O)c2cccnc2Nc2ccc(OC)cc2)cc1,-0.69,83,75,0.093,i
O=C(N=Nc1c(O)n(Cc2ccccc2)c2ccccc12)c1cc2ccccc2cc1O,-1.6,1.7*,1.5*,-0.31,i
O=C(CSc1ccc(-c2ccccc2)nn1)Nc1ccc2c(c1)OCCO2,-0.26,92,99,1.6,i
O=S(=O)(Nc1ccc(-c2csc(-c3ccccc3)n2)cc1)c1ccc(F)cc1,-2.5,85,85,-0.33,i
COc1ccc(COc2cc(-c3cccc(OC)c3)nc3ccc(NC(=O)c4cccnc4)cc23)cc1,-0.09,34,33,0.56,+
COc1ccc(/C=C/C(=O)c2ccc(C)c([N+](=O)[O-])c2)cc1O,-1.3,1.2*,1.4*,-0.19,i
COc1ccc(C2C3=C(Nc4ncnn42)c2ccccc2CCC3)cc1 (centres undefined),-0.6,93,82,0.4,i
CN(C)CCN(C)Cc1ccccc1Sc1cccc2ccccc12,-0.25,1.2*,1.5*,-3.1,i
Cn1cnnc1Sc1nc([N+](=O)[O-])nn1C,/,/,/,0.37,i
CCOc1cc(/C=N\Nc2ccc([N+](=O)[O-])cc2)ccc1OCC(=O)Nc1ccc(C)c(C)c1,-0.67,69,66,-0.95,+
C[N+]1=C2CCCCCN2C(O)(c2ccccc2)C1 (centres undefined),0.24,82,90,2,i
Cc1cc(NC(=O)c2ccccc2F)on1,-0.1,94,98,-0.52,i
COc1ccc(N2CCN(S(=O)(=O)c3ccc4c(c3)OCCO4)CC2)cc1,/,/,/,-0.36,i
COc1cccc2sc(NN)nc12,/,/,/,1.9,i
Cc1nn(Cc2ccc([N+](=O)[O-])cc2)c(=O)n1-c1ccccc1Cl,/,/,/,1.1,+
COc1cccc(/C=N/NC(=O)c2ccoc2C)c1,/,/,/,0.85,/
N#CC(C#N)=C1NC2(CCCCC2)Cc2ccccc21,/,/,/,0.45,/
